Test results from ChEMBL document CHEMBL1156662, “Tetracyclic terpenoids from Dasyscyphus niveus, dasyscyphins D and E” (2008).
Calls of active or inactive are those of the source. The calls are words filed in the database; no cut-off is given here.

Key:
[1] = tested on: Rhizomucor miehei; assay: Antifungal activity against Rhizomucor miehei Tu 284 at 50 ug/mL by disk diffusion assay; type: functional, organism-based
[2] = tested on: Penicillium chrysogenum; assay: Antifungal activity against Penicillium chrysogenum DSM 848 at 50 ug/mL by disk diffusion assay; type: functional, organism-based
[3] = tested on: Paecilomyces variotii; assay: Antifungal activity against Paecilomyces variotii DSM 1961 at 50 ug/mL by disk diffusion assay; type: functional, organism-based
[4] = tested on: Pyricularia oryzae; assay: Antifungal activity against Magnaporthe grisea 70-15 at 20 ug/mL after 18 hrs by conidia germination assay; type: functional, organism-based
Method in brief: (§1)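 M. grisea strain 70-15 conidia suspended in water at 5 × 10⁴/mL and exposed to compound. After 18 h, germination was scored microscopically against an inhibitor-free control. Conidia counted as affected were those that had not germinated or whose germ tubes were under 30% of control length.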

[5] = tested on: HeLa; assay: Cytotoxic activity against human HeLa S3 cells up to 50 ug/mL; type: functional, cell-based
Method in brief: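 HeLa S3 human cervix carcinoma cells were grown in DMEM with penicillin G (65 µg/mL) and streptomycin sulfate (100 µg/mL). Cells at 10⁵/mL were exposed to compound in microtiter wells at 37 °C in humidified 5% CO2. Viable cells were counted by microscopy at 24 and 48 h.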

[6] = tested on: Eremothecium coryli; assay: Antifungal activity against Nematospora coylii ATTC 10647 at 50 ug/mL by disk diffusion assay; type: functional, organism-based
[7] = tested on: Pyricularia oryzae; assay: Antifungal activity against Magnaporthe grisea 70-15 after 18 hrs by conidia germination assay; type: functional, organism-based; method in brief: as §1
[8] = tested on: Pyricularia oryzae; assay: Antifungal activity against Magnaporthe grisea 70-15 at 25 ug/mL after 18 hrs by conidia germination assay; type: functional; conditions: 70-15, 18 h; method in brief: as §1

**Q.** What does the source list for Cc1ccc2c(c1O)[C@@]1(C)CC[C@H]3C(C)(C)[C@@H](O)CC[C@]3(C)[C@H]1C2?
**A.** Activity [1]: inactive; Activity [2]: inactive; Activity [3]: inactive; Activity [4]: Active; Activity [5]: inactive; Activity [6]: inactive

**Q.** How did the Activity [7] turn out when COCc1cc(O)c2c(c1O)[C@@]1(C)CC[C@H]3C(C)(C)CCC[C@]3(C)[C@H]1C2 was run?
**A.** The Activity was “Active”.

**Q.** How did the Activity [7] turn out when CC(O)(CC(=O)O)CC(=O)OCC1=C[C@@]2(O)[C@H](C[C@@H]3[C@@]4(C)CCCC(C)(C)[C@@H]4CC[C@@]32C)C(=O)C1=O (some centres undefined) was run?
**A.** Its Activity is “Active”.

**Q.** With Cc1ccc2c(c1O)[C@@]1(C)CC[C@@H]3[C@](C)(CCC[C@]3(C)O)[C@H]1C2 [DASYSCYPHIN E] as the compound, how does the inhibition at 25 µg/mL [8] read?
**A.** Its inhibition at 25 µg/mL is 100%.
